From ChEMBL document CHEMBL1140705, “Synthesis and evaluation of N-methyl and S-methyl 11C-labeled 6-methylthio-2-(4'-N,N-dimethylamino)phenylimidazo[1,2-a]pyridines as radioligands for imaging beta-amyloid plaques in Alzheimer's disease” (J Med Chem, 2008)
Blank lines part the entries; values can stand above or below the molecule they belong to.

Key:
[1] = Lipophilicity, log D at pH 7.4; type: physicochemical; conditions: buffer
How it was run: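 Shake-flask partition: 3-5 mg ligand in 0.1 M PBS pH 7.4 (6.0 mL) with n-octanol (1.0 mL), vortexed, shaken, held 10 min at room temperature, centrifuged 5000g. Both phases quantified by reverse-phase HPLC; P taken as organic/aqueous concentration ratio; n = 3.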

[2] = biological target: Amyloid-beta precursor protein (Homo sapiens, UniProt P05067); test: Binding affinity to beta amyloid plaque in human Alzheimer's disease brain tissue; type: tissue-based
Amyloid-beta precursor protein, sequence (P05067 whole entry): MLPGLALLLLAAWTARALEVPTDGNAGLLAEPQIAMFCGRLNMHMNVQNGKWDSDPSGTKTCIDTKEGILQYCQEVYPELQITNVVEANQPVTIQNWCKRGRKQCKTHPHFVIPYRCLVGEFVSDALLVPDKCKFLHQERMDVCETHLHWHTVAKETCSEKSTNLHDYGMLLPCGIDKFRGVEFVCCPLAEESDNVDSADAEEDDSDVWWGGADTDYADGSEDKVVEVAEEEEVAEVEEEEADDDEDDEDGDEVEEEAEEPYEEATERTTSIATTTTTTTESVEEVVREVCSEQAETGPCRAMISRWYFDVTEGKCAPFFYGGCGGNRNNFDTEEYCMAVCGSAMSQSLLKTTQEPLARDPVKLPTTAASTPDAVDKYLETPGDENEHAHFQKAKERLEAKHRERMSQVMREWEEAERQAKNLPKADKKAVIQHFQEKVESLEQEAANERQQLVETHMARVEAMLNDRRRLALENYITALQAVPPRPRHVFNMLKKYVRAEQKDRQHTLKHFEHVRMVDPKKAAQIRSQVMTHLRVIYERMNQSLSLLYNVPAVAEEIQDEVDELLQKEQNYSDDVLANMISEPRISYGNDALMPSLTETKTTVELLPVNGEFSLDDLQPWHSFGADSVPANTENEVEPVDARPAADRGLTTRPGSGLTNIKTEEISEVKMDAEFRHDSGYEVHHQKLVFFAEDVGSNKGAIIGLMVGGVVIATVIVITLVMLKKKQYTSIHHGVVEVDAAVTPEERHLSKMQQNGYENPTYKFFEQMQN
How it was run: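 Competition binding in human AD brain homogenate (1:500 in PBS) against [3H]PIB (0.4 nM), displacer 10^-10 to 10^-5 M from DMSO dilutions, total volume 1.0 mL PBS, 2 h at 37 °C; filtration on polyethyleneimine-treated GF/B, PBS washes, scintillation counting. One-site competition fit; Ki by Cheng-Prusoff using KD from homologous displacement Scatchard analysis.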

[3] = biological target: Beta-2 adrenergic receptor (Homo sapiens) (UniProt P07550); test: Displacement of […] from adrenergic beta 2 receptor at 10 uM
Beta-2 adrenergic receptor (Homo sapiens), sequence (P07550 whole entry, looked up): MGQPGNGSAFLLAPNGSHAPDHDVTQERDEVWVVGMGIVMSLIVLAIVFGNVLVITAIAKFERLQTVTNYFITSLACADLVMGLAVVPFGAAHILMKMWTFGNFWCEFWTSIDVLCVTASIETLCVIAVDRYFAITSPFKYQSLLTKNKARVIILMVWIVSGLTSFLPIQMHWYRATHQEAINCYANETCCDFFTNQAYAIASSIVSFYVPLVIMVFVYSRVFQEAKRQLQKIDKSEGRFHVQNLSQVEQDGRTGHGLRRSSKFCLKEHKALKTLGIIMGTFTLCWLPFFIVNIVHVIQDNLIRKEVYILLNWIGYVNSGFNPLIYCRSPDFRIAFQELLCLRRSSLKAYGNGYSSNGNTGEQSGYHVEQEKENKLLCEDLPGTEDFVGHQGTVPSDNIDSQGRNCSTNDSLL

[4] = biological target: 5-hydroxytryptamine receptor 2C (Homo sapiens) (UniProt P28335); test: Displacement of […] from 5HT2C receptor at 10 uM
[5] = biological target: Mu-type opioid receptor (Homo sapiens) (UniProt P35372); test: Displacement of radioligand from mu opioid receptor at 10 uM
Mu-type opioid receptor (Homo sapiens), sequence (P35372 whole entry): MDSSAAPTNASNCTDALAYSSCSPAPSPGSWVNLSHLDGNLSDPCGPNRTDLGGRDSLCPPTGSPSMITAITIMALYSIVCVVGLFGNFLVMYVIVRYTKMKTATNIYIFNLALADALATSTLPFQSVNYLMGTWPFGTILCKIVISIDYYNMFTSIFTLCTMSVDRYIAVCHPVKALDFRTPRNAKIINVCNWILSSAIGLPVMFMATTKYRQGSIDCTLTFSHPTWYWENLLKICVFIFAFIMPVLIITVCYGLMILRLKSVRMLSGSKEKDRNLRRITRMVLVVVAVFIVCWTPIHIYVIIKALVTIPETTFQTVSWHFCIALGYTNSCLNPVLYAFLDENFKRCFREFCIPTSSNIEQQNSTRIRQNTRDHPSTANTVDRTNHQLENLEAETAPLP

[6] = biological target: 5-hydroxytryptamine receptor 1B (Homo sapiens) (UniProt P28222); test: Displacement of […] from 5HT1B receptor at 10 uM
[7] = biological target: 5-hydroxytryptamine receptor 6 (Homo sapiens) (UniProt P50406); test: Displacement of […] from 5HT6 receptor at 10 uM
[8] = biological target: D(3) dopamine receptor (Homo sapiens) (UniProt P35462); test: Displacement of […] from dopamine D3 receptor at 10 uM
[9] = biological target: 5-hydroxytryptamine receptor 1E (Homo sapiens) (UniProt P28566); test: Displacement of […] from 5HT1E receptor at 10 uM
[10] = biological target: 5-hydroxytryptamine receptor 7 (Homo sapiens) (UniProt P34969); test: Displacement of […] from 5HT7 receptor at 10 uM
5-hydroxytryptamine receptor 7 (Homo sapiens), sequence (P34969 whole entry): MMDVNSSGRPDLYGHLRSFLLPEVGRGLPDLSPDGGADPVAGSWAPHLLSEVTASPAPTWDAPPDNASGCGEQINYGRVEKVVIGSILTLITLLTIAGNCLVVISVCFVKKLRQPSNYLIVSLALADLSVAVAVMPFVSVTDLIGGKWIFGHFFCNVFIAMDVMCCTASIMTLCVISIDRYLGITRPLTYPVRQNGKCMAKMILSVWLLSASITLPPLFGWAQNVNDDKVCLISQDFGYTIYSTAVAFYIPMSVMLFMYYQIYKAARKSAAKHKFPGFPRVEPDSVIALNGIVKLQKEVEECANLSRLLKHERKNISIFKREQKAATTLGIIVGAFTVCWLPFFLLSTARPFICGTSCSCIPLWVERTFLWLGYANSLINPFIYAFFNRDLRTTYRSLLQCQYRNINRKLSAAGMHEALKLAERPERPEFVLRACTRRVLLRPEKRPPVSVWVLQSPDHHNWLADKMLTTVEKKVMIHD

[11] = biological target: Alpha-1B adrenergic receptor (Homo sapiens) (UniProt P35368); test: Displacement of […] from adrenergic alpha-1b receptor at 10 uM
[12] = biological target: D(1A) dopamine receptor (Homo sapiens) (UniProt P21728); test: Displacement of […] from dopamine D1 receptor at 10 uM
D(1A) dopamine receptor (Homo sapiens), sequence (P21728 whole entry): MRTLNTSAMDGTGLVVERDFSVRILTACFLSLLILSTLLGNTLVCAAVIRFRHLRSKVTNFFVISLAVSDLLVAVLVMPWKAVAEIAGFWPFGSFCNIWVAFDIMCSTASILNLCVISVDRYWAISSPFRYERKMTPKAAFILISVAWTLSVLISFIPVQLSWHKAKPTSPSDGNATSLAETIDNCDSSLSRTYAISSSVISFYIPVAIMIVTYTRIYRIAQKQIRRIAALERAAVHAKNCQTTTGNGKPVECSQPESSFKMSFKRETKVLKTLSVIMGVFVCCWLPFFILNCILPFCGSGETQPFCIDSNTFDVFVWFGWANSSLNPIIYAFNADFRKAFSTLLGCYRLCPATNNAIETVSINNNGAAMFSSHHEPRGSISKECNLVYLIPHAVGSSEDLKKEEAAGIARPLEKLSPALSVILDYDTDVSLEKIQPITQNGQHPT

[13] = biological target: D(2) dopamine receptor (Homo sapiens) (UniProt P14416); test: Displacement of […] from dopamine D2 receptor at 10 uM
[14] = biological target: 5-hydroxytryptamine receptor 3A (Homo sapiens) (UniProt P46098); test: Displacement of […] from 5HT3 receptor at 10 uM
5-hydroxytryptamine receptor 3A (Homo sapiens), sequence (P46098 whole entry): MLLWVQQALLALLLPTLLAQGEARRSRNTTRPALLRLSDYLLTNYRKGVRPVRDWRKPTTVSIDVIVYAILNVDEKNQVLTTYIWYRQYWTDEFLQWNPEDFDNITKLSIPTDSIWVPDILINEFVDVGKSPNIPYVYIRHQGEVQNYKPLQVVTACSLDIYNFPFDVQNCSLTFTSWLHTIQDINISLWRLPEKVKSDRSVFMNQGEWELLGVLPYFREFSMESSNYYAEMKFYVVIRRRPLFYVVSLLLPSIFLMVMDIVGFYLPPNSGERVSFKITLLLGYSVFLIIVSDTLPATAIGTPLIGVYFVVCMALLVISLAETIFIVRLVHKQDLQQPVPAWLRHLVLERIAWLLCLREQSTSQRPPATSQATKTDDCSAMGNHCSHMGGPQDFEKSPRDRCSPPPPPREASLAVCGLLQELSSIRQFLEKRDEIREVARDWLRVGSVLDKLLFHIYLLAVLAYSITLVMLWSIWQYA

[15] = biological target: 5-hydroxytryptamine receptor 2B (Homo sapiens) (UniProt P41595); test: Displacement of […] from 5HT2B receptor at 10 uM
[16] = biological target: D(4) dopamine receptor (Homo sapiens) (UniProt P21917); test: Displacement of […] from dopamine D4 receptor at 10 uM
[17] = biological target: Alpha-2A adrenergic receptor (Homo sapiens) (UniProt P08913); test: Displacement of […] from adrenergic alpha-2a receptor at 10 uM
Alpha-2A adrenergic receptor (Homo sapiens), sequence (P08913 whole entry): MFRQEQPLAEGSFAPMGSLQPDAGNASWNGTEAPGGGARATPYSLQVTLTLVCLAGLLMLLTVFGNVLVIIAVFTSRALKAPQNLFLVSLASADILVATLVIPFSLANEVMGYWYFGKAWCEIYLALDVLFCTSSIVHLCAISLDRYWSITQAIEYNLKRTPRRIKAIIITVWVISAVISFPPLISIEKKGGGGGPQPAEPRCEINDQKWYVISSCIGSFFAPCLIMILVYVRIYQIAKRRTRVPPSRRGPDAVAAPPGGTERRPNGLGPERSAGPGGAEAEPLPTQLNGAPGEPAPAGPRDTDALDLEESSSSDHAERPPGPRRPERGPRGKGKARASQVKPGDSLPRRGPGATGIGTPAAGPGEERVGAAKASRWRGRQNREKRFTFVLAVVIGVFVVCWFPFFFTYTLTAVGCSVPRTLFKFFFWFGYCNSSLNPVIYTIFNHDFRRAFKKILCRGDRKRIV

[18] = biological target: 5-hydroxytryptamine receptor 5A (Homo sapiens) (UniProt P47898); test: Displacement of […] from 5HT5A receptor at 10 uM
5-hydroxytryptamine receptor 5A (Homo sapiens), sequence (P47898 whole entry): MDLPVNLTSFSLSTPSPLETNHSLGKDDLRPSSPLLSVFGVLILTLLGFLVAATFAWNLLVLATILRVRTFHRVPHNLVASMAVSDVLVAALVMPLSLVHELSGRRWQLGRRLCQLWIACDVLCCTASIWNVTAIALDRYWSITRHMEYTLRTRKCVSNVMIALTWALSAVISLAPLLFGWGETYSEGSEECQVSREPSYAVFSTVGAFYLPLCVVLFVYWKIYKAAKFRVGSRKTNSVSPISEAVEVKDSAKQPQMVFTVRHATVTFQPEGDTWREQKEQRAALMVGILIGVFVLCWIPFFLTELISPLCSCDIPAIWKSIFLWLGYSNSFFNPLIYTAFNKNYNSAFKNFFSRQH

[19] = biological target: Histamine H1 receptor (Homo sapiens) (UniProt P35367); test: Displacement of […] from histamine H1 receptor at 10 uM
[20] = biological target: 5-hydroxytryptamine receptor 2A (Homo sapiens) (UniProt P28223); test: Displacement of […] from 5HT2A receptor at 10 uM
5-hydroxytryptamine receptor 2A (Homo sapiens), sequence (P28223 whole entry): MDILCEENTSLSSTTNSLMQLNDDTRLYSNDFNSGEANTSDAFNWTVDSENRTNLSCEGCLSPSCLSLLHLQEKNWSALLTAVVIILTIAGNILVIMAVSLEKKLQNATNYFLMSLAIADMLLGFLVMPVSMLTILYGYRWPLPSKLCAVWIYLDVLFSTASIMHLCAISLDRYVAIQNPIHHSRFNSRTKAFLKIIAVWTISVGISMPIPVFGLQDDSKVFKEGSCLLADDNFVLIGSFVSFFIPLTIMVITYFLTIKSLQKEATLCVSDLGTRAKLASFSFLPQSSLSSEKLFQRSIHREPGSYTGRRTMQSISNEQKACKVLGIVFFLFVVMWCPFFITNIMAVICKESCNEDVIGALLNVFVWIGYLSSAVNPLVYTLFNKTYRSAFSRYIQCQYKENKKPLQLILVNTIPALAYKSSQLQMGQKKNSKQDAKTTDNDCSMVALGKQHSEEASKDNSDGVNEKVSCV

[21] = biological target: D(1B) dopamine receptor (Homo sapiens) (UniProt P21918); test: Displacement of […] from dopamine D5 receptor at 10 uM
[22] = biological target: 5-hydroxytryptamine receptor 1D (Homo sapiens) (UniProt P28221); test: Displacement of […] from 5HT1D receptor at 10 uM
[23] = biological target: 5-hydroxytryptamine receptor 1A (Homo sapiens) (UniProt P08908); test: Displacement of […] from 5HT1A receptor at 10 uM
5-hydroxytryptamine receptor 1A (Homo sapiens), sequence (P08908 whole entry): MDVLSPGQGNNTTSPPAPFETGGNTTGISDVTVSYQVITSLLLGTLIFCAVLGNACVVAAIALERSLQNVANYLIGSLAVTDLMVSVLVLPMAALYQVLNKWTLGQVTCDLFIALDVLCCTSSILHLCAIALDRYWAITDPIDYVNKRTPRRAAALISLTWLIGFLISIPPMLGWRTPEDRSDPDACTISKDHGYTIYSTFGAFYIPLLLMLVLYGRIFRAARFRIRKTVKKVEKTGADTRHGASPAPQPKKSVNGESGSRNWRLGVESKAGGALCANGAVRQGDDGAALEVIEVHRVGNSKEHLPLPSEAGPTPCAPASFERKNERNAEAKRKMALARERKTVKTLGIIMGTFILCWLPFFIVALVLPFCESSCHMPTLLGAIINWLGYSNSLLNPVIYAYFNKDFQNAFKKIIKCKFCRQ

[24] = biological target: Alpha-1A adrenergic receptor (Homo sapiens) (UniProt P35348); test: Displacement of […] from adrenergic Alpha-1A receptor at 10 uM
Rattus norvegicus [25] = test: Ratio of brain radioactivity at maximal uptake to that at 60 min in iv dosed rat after 60 mins; conditions: in vivo, 1 h
Plasma [26] = test: Drug level in monkey plasma at 1.35 Ci/umol after 10 mins; type: ADME, cell-free, Macaca mulatta; conditions: rhesus monkey
How it was run: (§1)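 Two monkey experiments with no-carrier-added [11C] tracer given iv. Anticoagulated venous blood drawn at 10 and 30 min, plasma analysed by radio-HPLC. Parent fraction reported as percent of plasma radioactivity and as % SUV.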

[27] = Stability in monkey whole blood after 30 mins; type: ADME, tissue-based, Macaca mulatta; conditions: rhesus monkey, read-out: Stability
Plasma [28] = test: Biodistribution in rat plasma at 0.9 to 1.9 Ci/umol, penile iv after 2.83 mins; type: ADME, organism-based; conditions: in vivo, 170 s
How it was run: (§2)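 No-carrier-added [11C] tracer (0.82-3.6 mCi) given by penile vein to rats, killed at 2.33, 2.83 or 30 min. Brain tissue extracted and homogenized in acetonitrile/water with carrier, plasma treated likewise, urine analysed directly, all by reverse-phase radio-HPLC. Radioactivity normalized to injected dose and body weight as % SUV, split into parent and three radiometabolites.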

Rattus norvegicus [29] = test: Biodistribution in rat urine at 0.9 to 1.9 Ci/umol, penile iv after 2.83 mins; type: ADME, organism-based; conditions: in vivo, 170 s; how it was run: as §2
Plasma [30] = test: Biodistribution in rat plasma at 0.9 to 1.9 Ci/umol, penile iv after 2.33 mins; type: ADME, organism-based; conditions: in vivo, 140 s; how it was run: as §2
Cerebrum [31] = test: Biodistribution in rat cerebrum at 0.9 to 1.9 Ci/umol, penile iv after 2.83 mins; type: ADME, organism-based; conditions: in vivo, 170 s; how it was run: as §2
Cerebellum [32] = test: Biodistribution in rat cerebellum at 0.9 to 1.9 Ci/umol, penile iv after 2.83 mins; type: ADME, organism-based; conditions: in vivo, 170 s; how it was run: as §2
Cerebellum [33] = test: Biodistribution in rat cerebellum at 22.94 umol/kg bolus injection after 10 mins; type: ADME, organism-based; conditions: in vivo
How it was run: (§3)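 Carrier-added [11C] tracer (carrier 22.94 µmol/kg) injected as bolus into one rat, tissues and plasma taken at 10 min. Samples extracted into acetonitrile and analysed by radio-HPLC. Results given as % SUV, partitioned into parent and radiometabolites A-C.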

[34] = Biodistribution in rat cerebrum at 0.9 to 1.9 Ci/umol, penile iv after 2.33 mins; conditions: in vivo, 140 s
Plasma [35] = test: Biodistribution in rat plasma at 22.94 umol/kg bolus injection after 10 mins; type: ADME, organism-based; conditions: in vivo; how it was run: as §3
[36] = Stability in monkey whole blood after 90 mins; type: ADME, tissue-based, Macaca mulatta; conditions: rhesus monkey, read-out: Stability
How it was run: (§4)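 No-carrier-added [11C] tracer (25.0 µCi monkey, 46.5 µCi rat) in 1 mL whole blood, shaken at 37 °C. Aliquots taken at 60 and 90 min into acetonitrile spiked with carrier, centrifuged, and supernatant radio-HPLC gives percent unchanged. Pellet counting gives extraction recovery.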

Cerebrum [37] = test: Biodistribution in rat cerebrum at 0.9 to 1.9 Ci/umol, penile iv after 30 mins; type: ADME, organism-based; conditions: in vivo, 0.5 h; how it was run: as §2
Cerebellum [38] = test: Biodistribution in rat cerebellum at 0.9 to 1.9 Ci/umol, penile iv after 30 mins; type: ADME, organism-based; conditions: in vivo, 0.5 h; how it was run: as §2
[39] = Stability in rat brain after 60 mins; type: ADME, tissue-based; conditions: read-out: Stability
How it was run: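 Rat brain (1.75 g) homogenized in saline on ice and incubated with formulated [11C] tracer (186 µCi) at 37 °C with shaking. Aliquots quenched into carrier-spiked acetonitrile, centrifuged, and supernatant analysed by radio-HPLC for percent unchanged.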

Plasma [40] = test: Biodistribution in rat plasma at 0.9 to 1.9 Ci/umol, penile iv after 30 mins; type: ADME, organism-based; conditions: in vivo, 0.5 h; how it was run: as §2
Plasma [41] = test: Drug level in monkey plasma at 1.35 Ci/umol after 30 mins; type: ADME, cell-free, Macaca mulatta; conditions: rhesus monkey, 0.5 h; how it was run: as §1
[42] = Stability in rat whole blood after 60 mins; type: ADME, tissue-based; conditions: read-out: Stability; how it was run: as §4
Cerebrum [43] = test: Biodistribution in rat cerebrum at 22.94 umol/kg bolus injection after 10 mins; type: ADME, organism-based; conditions: in vivo; how it was run: as §3
Mus musculus = test: Ratio of brain radioactivity at maximal uptake to that at 60 min in iv dosed mouse after 60 mins; conditions: in vivo, 1 h
[44] = Radiochemical stability after 3 hrs at pH 7.5; type: physicochemical; conditions: pH 7.5, 3 h
How it was run: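 Purity of formulated tracer (saline with ethanol and polysorbate 80, pH ~7.5) followed over 3 h by radio-HPLC on a C18 column, MeOH/H2O/Et3N 70:30:0.1.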

SMILES: COC(=O)CCSc1ccc2nc(-c3ccc(N(C)C)cc3)cn2c1
logD [1]: 3.6
Ki [2]: 205 nM

SMILES: CNc1ccc(-c2cn3cc(SC)ccc3n2)cc1
logD [1]: 3.6
Ki [2]: 80 nM

SMILES: CSc1ccc2nc(-c3ccc(N)cc3)cn2c1
logD [1]: 2.6
Ki [2]: 377 nM

Results, then the molecule that gave them:

logD [1]: 3.58
SMILES: CN(C)c1ccc(-c2cn3cc(I)ccc3n2)cc1

Activity [3]: < 50%
Activity [4]: < 50%
inhibition [5]: < 50%
Activity [6]: < 50%
logD [1]: 4.1
Activity [7]: < 50%
Activity [8]: < 50%
Activity [9]: < 50%
Activity [10]: < 50%
Activity [11]: < 50%
Activity [12]: < 50%
Activity [13]: < 50%
Activity [14]: < 50%
Activity [15]: < 50%
Activity [16]: < 50%
Activity [17]: < 50%
Activity [18]: < 50%
Activity [19]: < 50%
Activity [20]: < 50%
Activity [21]: < 50%
Activity [22]: < 50%
Activity [23]: < 50%
Activity [24]: < 50%
SMILES: CSc1ccc2nc(-c3ccc(N(C)C)cc3)cn2c1

Ratio (Rattus norvegicus [25]): 6.1
SMILES: CSc1ccc2nc(-c3ccc(N(C)[11CH3])cc3)cn2c1

Activity (Plasma [26]): 12.4%
remaining at 0.5 h [27]: 96.2%
Ratio (Rattus norvegicus [25]): 18.7
Drug uptake (Plasma [28]): 9.15%
Drug uptake (Rattus norvegicus [29]): 25.7%
Drug uptake (Plasma [30]): 9.57%
Drug uptake (Cerebrum [31]): 30.2%
Drug uptake (Cerebellum [32]): 31.9%
Drug uptake (Cerebellum [33]): 83.1%
Drug uptake [34]: 41.9%
Drug uptake (Plasma [35]): 55.3%
remaining at 1.5 h [36]: 94.5%
Drug uptake (Cerebrum [37]): 13%
Drug uptake (Cerebellum [38]): 18.6%
remaining at 1 h [39]: 93.6%
Drug uptake (Plasma [40]): 0.2%
Activity (Plasma [41]): 3.5%
remaining at 1 h [42]: 91%
Drug uptake (Cerebrum [43]): 80.9%
Ratio (Mus musculus): 11.1
Stability [44]: Stable
SMILES: CN(C)c1ccc(-c2cn3cc(S[11CH3])ccc3n2)cc1
